# In the library only some 12% were active in any assay of this set; here they are far more common.
# bCat nuc transl = beta-catenin nuclear translocation modulation | HeLa beta-catenin nuclear translocation, immunofluorescence imaging | nuclear translocation activity, % at 5 µM | 0.3% of 190,000 active | AID 1665;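 active means nuclear translocation activity above 50% at 5 µM, with a well cell count of 50 or more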;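 further: per-cell ratio of nuclear to cytoplasmic median beta-catenin stain intensity; plate controls were DMSO negative control for no effect and GSK-3 inhibitor IX positive control for full effect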
#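 assay system = human HeLa cells, endogenous beta-catenin | times = compound treatment 24 h, 37°C, 5% CO2 | detection = Anti-beta-catenin immunofluorescence on PFA-fixed, Triton-permeabilized cells, DAPI nuclei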
# Dynein cargo inh = dynein cargo transport inhibition | z-score, hits read low | 3617.4 mouse cells, GR-EGFP nuclear translocation imaging; test concentration mostly 20 µM; stimulated with dexamethasone, 1 µM; stronger effect = lower value | 0.47% of 220,000 active;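 active means plate z-score of nuclear minus cytoplasmic receptor signal below a set negative limit, without overly bright fluorescence or cell loss, cut at about -3.5 in these data, passing the limit was not always enough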;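 further: z-score of nuclear minus cytoplasmic ring GR-EGFP intensity difference per well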
#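 Buffer or medium – tet-free medium with charcoal-stripped serum · Signal – automated 10x imaging of fixed Hoechst-stained cells · Also added – dexamethasone agonist, 1.0 µM final, for 30 min · Incubation – induction 48 h, compound 1 h, agonist 30 min · Read-out – GR-EGFP nuclear translocation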
# Autophagy HCS = alters autophagy in cells; MEF GFP-LC3 puncta imaging; test concentration mostly 10 µM; calls only at 10 µM (by protocol); 0.98% of 190,000 active;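 active means percentage of spot-positive cells more than 3 SD above its plate mean, without a fluorescence outlier flag or 80% toxicity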;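 further: spot-positive cell cutoff set from DMSO-treated cells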
# CHOP inh = CHOP inhibition in unfolded protein response; CHO-K1 CHOP-promoter luciferase, tunicamycin-induced, 15-18 h; 3.8% of 220,000 active; inhibition, % at 10 µM;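 active means compounds that reduced the stress-induced luciferase reporter signal by more than about 70% of percent inhibition, limit read from the data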;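 further: 0% = tunicamycin plus vehicle and 100% = wells without tunicamycin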
# L major viab = Leishmania major promastigote growth inhibition | 9% of 200,000 active | Leishmania major promastigotes, resazurin fluorescence viability | inhibition, % at 10 µM; in the data active means inhibition above about 50%;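 further: promastigotes grown with compound for 44 hours at 28 °C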
# MT stabilizer = microtubule stabilization, imaging screen | AID 2205 | % tubulin-high responders, % at 10 µM | HeLa tubulin immunostaining HCS, 24 h; share of cells brighter than vehicle mean+2SD | 0.83% of 200,000 active;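 active means plate Z-score above 3 for both tubulin-high and condensed-nucleus cell shares, with cell loss under 80%, at 10 µM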;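 further: anti alpha tubulin signal scored within the nucleus-defined area of each cell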
# * marks the source's active call; other numbers are inactive results; i = inactive; . = no result given; + = active, no number.
SMILES,bCat nuc transl,Dynein cargo inh,Autophagy HCS,CHOP inh,L major viab,MT stabilizer
Cc1c(C(=O)Oc2cccc3cccnc23)oc2ccccc12,0,-0.025,i,48,98*,2
COCCNS(=O)(=O)c1ccc(C)c(C)c1C,-3,-0.63,i,7,-9,1
CC(CN1CCOCC1)OC(=O)c1ccc(Br)cc1 (stereo not given),1,-0.74,i,92*,4,3
COc1cccc(OC)c1C(=O)NC(=S)Nc1cc(-c2nc3ccccc3[nH]2)ccc1Cl,-1,0.5,i,5,81*,6
CN1CCN(C2=Cc3cc(Cl)ccc3Sc3cc(F)ccc32)CC1,.,1.2,i,-27,100*,5
O=C(CN1CCN(c2ccccc2)CC1)Nc1ccc(OCc2ccccc2)cc1,-3,0.65,i,86*,7,2
O=C(OCn1nnc2ccccc2c1=O)c1cc2ccccc2o1,-2,1.1,.,1,.,.
COc1ccccc1-n1c(SCC(=O)N2CCOCC2)nc(O)c(Cc2ccccc2)c1=O,.,0.88,i,-9,-2,5
O=C(CSc1nc2ccccc2c(=O)n1-c1ccc(F)cc1)Nc1ccc2c(c1)CCC2,3,-0.034,i,51,81*,2
Cc1ccc2ncccc2c1[N+](=O)[O-],0,0.36,i,15,32,4
O=S(=O)(c1ccc(N2CCN(S(=O)(=O)c3ccc4c(c3)OCCO4)CC2)nc1)N1CCCC1,.,-0.015,i,44,18,6
COc1ccc(Sc2nc(-c3ccccn3)ncc2OC)cc1,-2,1.3,i,52,101*,3
COc1ccc(C2(O)CCN(CCCCOc3ccccc3)CC2)cc1,0,-0.63,i,6,95*,8
Cc1cccc(C=Nc2ccccc2C(N)=O)c1,.,0.14,i,-8,0,37
c1ccc2c(NCCCN3CCOCC3)c3ccccc3nc2c1,1,-0.67,+,-18,100*,34*
COc1cccc(NC(=O)c2ccc(NCCCN3CCC(C)CC3)c([N+](=O)[O-])c2)c1,0,0.34,i,4,21,2
O=C(O)Cc1ccc(-n2cccc2)cc1,-1,-1.3,i,-8,-10,3
O=c1c2ccccc2nc(/C=C/c2cccc([N+](=O)[O-])c2)n1CCCO,.,-0.1,i,.,21,1
O=C(c1cccc2ccccc12)N1CCN(c2ccc([N+](=O)[O-])c(NCc3ccco3)c2)CC1,5,-0.47,i,19,55*,6
O=C(O)c1ccc2c(c1)C(=O)N(CCC1=CCCCC1)C2=O,.,-0.14,i,-4,-6,5
Cc1c(NC(=S)NC(NC(=O)C(C)C)C(Cl)(Cl)Cl)c(=O)n(-c2ccccc2)n1C (stereo not given),2,-0.19,i,4,-5,6
CSCCC(NS(=O)(=O)c1ccc(Cl)cc1)C(=O)OCC(=O)NC12CC3CC(CC(C3)C1)C2 (stereo not given),0,-0.61,i,74*,1,1
CC1(NC(=O)CC[N+](C)(C)CCO)CS(=O)(=O)CC1S(=O)(=O)[O-] (stereo not given),-2,1.3,i,-14,3,5
Cc1c(NC(=O)/C=C/c2ccc(S(=O)(=O)N3CCOCC3)cc2)c(=O)n(-c2ccccc2)n1C,-2,0.15,i,6,-6,4
O=c1[nH]c(/C(Cl)=C/c2c(F)cccc2Cl)nc2cc(Cl)ccc12,0,-1,i,79*,79*,4
SMILES,bCat nuc transl,Dynein cargo inh,Autophagy HCS,CHOP inh,L major viab,MT stabilizer
COCCN=C1Sc2nc3cc(C)c(C)cc3cc2CN1Cc1cccs1,0,-0.056,.,-56,.,.
S=C(Nc1ccc(Cl)cc1)NC1CC2CCC(C1)N2Cc1ccccc1 (stereo not given),-2,2.1,i,5,100*,5
O=c1nc(/C=C/c2ccc(O)c(O)c2)oc2ccccc12,2,1.6,.,21,.,.
COc1ccc(/C=N/NC(=O)c2cccc([N+](=O)[O-])c2)cc1OC(=O)c1ccccc1,-4,-0.1,i,30,0,41*
CC(C)Cc1nnc(NS(=O)(=O)c2ccc(Cl)cc2)s1,2,-0.57,.,29,-7,4
CC1CCN(CCCNC(=O)c2ccc3c(=O)n(Cc4ccc(Cl)cc4)c(=S)[nH]c3c2)CC1,3,-5.1,+,-44,100*,31
COC(=O)c1c(NC(=O)COC(=O)CNC(=O)C2CCCCC2)sc(C)c1C,0,-0.31,i,78*,0,4
COc1cccc(C(=O)NCCCn2ccnc2)c1,-2,0.44,i,-5,2,4
Cn1cc(C(=O)c2ccc(Cl)cc2Cl)cc1C(=O)N/N=C(\N)COc1ccc(Cl)cc1Cl,9,-0.8,i,24,100*,0
CON1C(=O)C(=O)N(OC)C(C)(C)C1(C)C,-1,-0.19,i,-7,-6,6
O=[N+]([O-])c1cccc(S(=O)(=O)NCCCN2CCOCC2)c1,1,3.1,i,7,11,4
O=C(Nc1ccccc1)/C(=C/c1ccccc1)c1ccccc1,-9,-0.59,i,29,98*,3
O=C(CNc1ccc(F)cc1)c1ccccc1,0,-0.87,i,63,83*,3
O=C(c1ccccc1)c1ccc(COC(=O)c2cnccn2)cc1,-1,0.32,i,7,-9,3
O=S(=O)(NCCc1csc(-c2cccnc2)n1)c1ccc(Cl)s1,-6,-0.25,i,78*,6,2
CCCc1c(C(=O)NNc2cc(C(F)(F)F)ccc2Cl)cnn1-c1ccccc1,3,0.2,.,18,.,.
COc1cccc(NS(=O)(=O)c2cc(C)sc2C)c1,-4,-0.16,i,75*,5,2
O=C(Nc1cc(Sc2nc3ccccc3s2)cc([N+](=O)[O-])c1)c1ccccc1F,-1,1.1,i,29,28,19
CC(C)Oc1ccccc1C1CC(=O)Nc2cc3c(cc21)OCCO3 (stereo not given),5,-0.28,i,.,18,10
Cc1cccc(-n2c(SCc3ccc(C#N)cc3)nnc2-c2c[nH]c3ccccc23)c1,2,0.64,i,20,98*,3
CCOc1c(Br)ccc2c1sc1nc[nH]c(=O)c12,12,0.15,i,93*,1,1
Cc1c(Cl)cccc1NC(=O)CCC(=O)NNC(=O)c1ccccc1,-3,0.57,i,31,-6,3
